According to ChEMBL document CHEMBL3286317, “Synthesis and biological evaluation of a unique heparin mimetic hexasaccharide for structure-activity relationship studies” (J Med Chem, 2014):
Activity calls are given as the source filed them. The calls are words filed in the database; no cut-off is given here.

Key:
[1] = biological target: T1, P-selectin/P-selectin glycoprotein ligand 1 (Homo sapiens, UniProt P16109+Q14242); assay: Inhibition of PSEL/PSGL1 (unknown origin) interaction; assay type: protein assay
T1 sequence (Q14242 whole entry): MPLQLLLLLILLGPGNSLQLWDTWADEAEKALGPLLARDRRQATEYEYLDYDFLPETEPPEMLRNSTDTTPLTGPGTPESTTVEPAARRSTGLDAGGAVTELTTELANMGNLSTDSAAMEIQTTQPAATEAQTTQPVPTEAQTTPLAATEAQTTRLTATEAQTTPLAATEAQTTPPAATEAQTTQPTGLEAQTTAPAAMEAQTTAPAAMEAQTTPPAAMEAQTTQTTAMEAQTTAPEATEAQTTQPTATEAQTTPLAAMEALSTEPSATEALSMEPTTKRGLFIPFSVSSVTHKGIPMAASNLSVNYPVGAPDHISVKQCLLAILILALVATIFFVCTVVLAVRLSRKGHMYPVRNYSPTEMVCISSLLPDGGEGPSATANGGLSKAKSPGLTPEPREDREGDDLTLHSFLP
T1 sequence (P16109 whole entry): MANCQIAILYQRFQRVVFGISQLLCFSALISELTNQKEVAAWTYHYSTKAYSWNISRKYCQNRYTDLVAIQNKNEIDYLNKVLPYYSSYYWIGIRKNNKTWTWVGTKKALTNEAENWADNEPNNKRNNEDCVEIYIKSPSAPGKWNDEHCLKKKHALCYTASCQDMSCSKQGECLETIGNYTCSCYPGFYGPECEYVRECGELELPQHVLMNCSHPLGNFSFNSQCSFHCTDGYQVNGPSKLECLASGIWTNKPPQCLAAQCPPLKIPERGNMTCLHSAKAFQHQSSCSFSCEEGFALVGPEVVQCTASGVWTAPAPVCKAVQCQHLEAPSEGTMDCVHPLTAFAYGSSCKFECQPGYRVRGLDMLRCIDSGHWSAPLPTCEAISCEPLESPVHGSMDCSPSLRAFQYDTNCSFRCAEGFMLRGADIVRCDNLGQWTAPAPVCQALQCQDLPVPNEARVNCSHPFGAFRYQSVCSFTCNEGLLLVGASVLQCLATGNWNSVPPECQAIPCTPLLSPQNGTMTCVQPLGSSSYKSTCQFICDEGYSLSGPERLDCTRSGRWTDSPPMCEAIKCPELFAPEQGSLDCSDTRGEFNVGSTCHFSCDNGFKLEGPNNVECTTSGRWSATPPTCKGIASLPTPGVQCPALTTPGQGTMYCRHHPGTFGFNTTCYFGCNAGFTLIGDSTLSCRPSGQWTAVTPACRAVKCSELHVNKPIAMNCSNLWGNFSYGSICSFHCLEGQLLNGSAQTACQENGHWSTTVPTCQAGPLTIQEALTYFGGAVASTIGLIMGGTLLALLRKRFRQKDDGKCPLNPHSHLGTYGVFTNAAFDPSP
Procedure, shortened: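 Hexasaccharide dilution series mixed with 50 nM PSEL and passed over a PSGL1-Fc-coated SPR surface. Equilibrium response was measured. IC50 came from nonlinear regression of response vs concentration, and Ki from the Cheng–Prusoff equation.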

[2] = Binding affinity to human recombinant IL-23 by surface plasmon resonance assay
Procedure, shortened: (§1)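 Biotinylated low-molecular-weight heparin was captured on a neutravidin surface. Protein at varying concentrations was mixed with a hexasaccharide dilution series and injected. Free protein was read from a quadratic slope-vs-concentration standard curve. KD = [P_free][H_total]/[P_bound], averaged over three hexasaccharide concentrations.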

Interferon gamma = biological target: T2, Interferon gamma (Homo sapiens, UniProt P01579); assay: Binding affinity to human recombinant IFN-gamma by surface plasmon resonance assay; procedure, shortened: as §1
T2 sequence (P01579 whole entry): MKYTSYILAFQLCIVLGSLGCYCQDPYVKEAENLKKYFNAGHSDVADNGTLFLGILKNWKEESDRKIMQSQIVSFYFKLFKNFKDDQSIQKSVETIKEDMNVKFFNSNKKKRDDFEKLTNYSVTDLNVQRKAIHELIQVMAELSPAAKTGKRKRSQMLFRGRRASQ

[3] = biological target: Stromal cell-derived factor 1 (Homo sapiens, UniProt P48061); assay: Binding affinity to human recombinant CXCL12 by surface plasmon resonance assay; procedure, shortened: as §1
Platelet factor 4 = biological target: T3, Platelet factor 4 (Homo sapiens, UniProt P02776); assay: Binding affinity to human recombinant CXCL4 by surface plasmon resonance assay; procedure, shortened: as §1
T3 sequence (P02776 whole entry): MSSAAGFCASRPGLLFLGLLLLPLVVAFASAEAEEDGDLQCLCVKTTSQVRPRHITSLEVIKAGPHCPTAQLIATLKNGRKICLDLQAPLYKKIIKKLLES

C-C motif chemokine 2 = C-C motif chemokine 2 (Homo sapiens, UniProt P13500); assay: Binding affinity to human recombinant CCL2 by surface plasmon resonance assay; procedure, shortened: as §1
Protein Wnt-3a = Protein Wnt-3a (Homo sapiens, UniProt P56704); assay: Binding affinity to human recombinant WNT3A by surface plasmon resonance assay; procedure, shortened: as §1
[4] = biological target: T4, Heparanase (Homo sapiens) (UniProt Q9Y251); assay: Inhibition of recombinant heparanase (unknown origin) using biotin-cryptate-labeled heparan sulfate as substrate at 4.2 mg/ml preincubated for 15 mins prior to substrate challenge by TR-FRET assay
T4 sequence (whole entry): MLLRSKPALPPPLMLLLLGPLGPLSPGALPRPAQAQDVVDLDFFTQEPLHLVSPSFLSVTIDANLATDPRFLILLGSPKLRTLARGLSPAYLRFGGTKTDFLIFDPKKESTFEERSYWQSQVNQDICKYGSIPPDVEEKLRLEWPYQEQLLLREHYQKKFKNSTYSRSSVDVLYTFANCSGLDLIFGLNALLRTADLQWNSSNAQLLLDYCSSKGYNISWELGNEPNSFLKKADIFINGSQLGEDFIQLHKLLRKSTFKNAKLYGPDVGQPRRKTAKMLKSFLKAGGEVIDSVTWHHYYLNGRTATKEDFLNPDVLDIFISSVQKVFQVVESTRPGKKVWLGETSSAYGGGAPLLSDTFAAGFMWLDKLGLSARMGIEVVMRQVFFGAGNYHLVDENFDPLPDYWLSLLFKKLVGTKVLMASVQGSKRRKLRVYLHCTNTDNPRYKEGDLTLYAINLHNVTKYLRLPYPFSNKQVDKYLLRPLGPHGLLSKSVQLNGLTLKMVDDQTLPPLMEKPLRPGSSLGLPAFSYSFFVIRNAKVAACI
Procedure, shortened: (§2)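 Recombinant heparanase was preincubated with compound at various concentrations for 15 min at 37 °C. It was then added to biotin-cryptate-labeled heparan sulfate substrate with streptavidin-XL665 for 1 h at 37 °C. Read-out was TR-FRET between europium cryptate and XL665.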

[5] = biological target: Fibroblast growth factor 1 (Homo sapiens, UniProt P05230); assay: Binding affinity to human recombinant FGF1 by surface plasmon resonance assay; procedure, shortened: as §1
[6] = biological target: T4, Heparanase (Homo sapiens); assay: Inhibition of recombinant heparanase (unknown origin) using biotin-cryptate-labeled heparan sulfate as substrate at 0.03 to 8 mg/ml preincubated for 15 mins prior to substrate challenge by TR-FRET assay; procedure, shortened: as §2
[7] = biological target: T4, Heparanase (Homo sapiens); assay: Inhibition of recombinant heparanase (unknown origin) using biotin-cryptate-labeled heparan sulfate as substrate at 8.3 mg/ml preincubated for 15 mins prior to substrate challenge by TR-FRET assay; procedure, shortened: as §2

Chain of Stromal cell-derived factor 1 (P48061 whole entry): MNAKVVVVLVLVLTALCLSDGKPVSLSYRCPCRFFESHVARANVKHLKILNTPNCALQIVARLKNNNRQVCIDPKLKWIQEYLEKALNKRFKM
Chain of Protein Wnt-3a (P56704 whole entry): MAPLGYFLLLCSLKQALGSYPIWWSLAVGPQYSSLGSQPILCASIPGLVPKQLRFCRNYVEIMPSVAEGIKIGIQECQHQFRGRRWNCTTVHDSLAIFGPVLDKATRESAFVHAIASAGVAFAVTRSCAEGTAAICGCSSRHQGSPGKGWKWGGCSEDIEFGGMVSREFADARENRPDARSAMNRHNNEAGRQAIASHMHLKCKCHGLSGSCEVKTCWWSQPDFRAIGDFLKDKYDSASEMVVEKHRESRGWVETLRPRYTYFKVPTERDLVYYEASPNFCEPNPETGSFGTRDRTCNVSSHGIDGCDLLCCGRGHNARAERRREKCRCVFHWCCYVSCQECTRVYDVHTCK
Chain of Fibroblast growth factor 1 (P05230 whole entry): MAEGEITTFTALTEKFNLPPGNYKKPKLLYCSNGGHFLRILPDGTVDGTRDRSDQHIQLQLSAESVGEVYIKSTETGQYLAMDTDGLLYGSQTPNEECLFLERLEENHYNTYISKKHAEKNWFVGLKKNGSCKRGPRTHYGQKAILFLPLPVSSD
Chain of C-C motif chemokine 2 (P13500 whole entry): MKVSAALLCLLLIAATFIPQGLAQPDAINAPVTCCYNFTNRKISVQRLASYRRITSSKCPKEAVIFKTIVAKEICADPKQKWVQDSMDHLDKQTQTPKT

Compound	Ki [1] [µM]	Kd [2] [µM]	Kd (Interferon gamma) [µM]	Kd [3] [µM]	Kd (Platelet factor 4) [µM]	Kd (C-C motif chemokine 2) [µM]	Kd (Protein Wnt-3a) [µM]	Imax [4] [%]	Kd [5] [µM]	inhibition [6]	Imax [7] [%]
CCCCCO[C@H]1O[C@H](COS(=O)(=O)O)[C@@H](O[C@@H]2O[C@@H](C(=O)O)[C@@H](O[C@H]3O[C@H](COS(=O)(=O)O)[C@@H](O[C@@H]4O[C@@H](C(=O)O)[C@@H](O[C@H]5O[C@H](COS(=O)(=O)O)[C@@H](O[C@@H]6O[C@@H](C(=O)O)[C@@H](O)[C@H](O)[C@H]6OS(=O)(=O)O)[C@H](O)[C@H]5NC(C)=O)[C@H](O)[C@H]4OS(=O)(=O)O)[C@H](O)[C@H]3NS(=O)(=O)O)[C@H](O)[C@H]2O)[C@H](O)[C@H]1NC(C)=O	96	4	7	24	3	61	18	47.2			
NCCCCCO[C@H]1O[C@H](CO)[C@@H](O[C@@H]2O[C@@H](C(=O)O)[C@@H](O[C@H]3O[C@H](CO)[C@@H](O[C@@H]4O[C@@H](C(=O)O)[C@@H](O[C@H]5O[C@H](CO)[C@@H](O[C@@H]6O[C@@H](C(=O)O)[C@@H](O)[C@H](O)[C@H]6OS(=O)(=O)O)[C@H](O)[C@H]5NS(=O)(=O)O)[C@H](O)[C@H]4OS(=O)(=O)O)[C@H](O)[C@H]3NS(=O)(=O)O)[C@H](O)[C@H]2OS(=O)(=O)O)[C@H](O)[C@H]1NS(=O)(=O)O	358	7	10						8	Active	
CCCCCO[C@H]1O[C@H](COS(=O)(=O)O)[C@@H](O[C@@H]2O[C@@H](C(=O)O)[C@@H](O[C@H]3O[C@H](COS(=O)(=O)O)[C@@H](O[C@@H]4O[C@@H](C(=O)O)[C@@H](O[C@H]5O[C@H](COS(=O)(=O)O)[C@@H](O[C@@H]6O[C@@H](C(=O)O)[C@@H](O)[C@H](O)[C@H]6OS(=O)(=O)O)[C@H](O)[C@H]5NC(C)=O)[C@H](O)[C@H]4OS(=O)(=O)O)[C@H](O)[C@H]3NC(C)=O)[C@H](O)[C@H]2OS(=O)(=O)O)[C@H](O)[C@H]1NC(C)=O	250			77						Active	30.7
